Laboratory results from ChEMBL document CHEMBL1135423, “Acyl-protected hydroxylamines as spin label generators for EPR brain imaging” (J Med Chem, 2002).

Tests used:
Type in all cases: ADME, organism-based
Mus musculus [1] = assay: Biodistribution of compound (oxidized form) in heart tissue, animals were sacrificed 60 minutes after dosing, in DMSO solution; conditions: in vivo, 1 h
Summary of the method: (§1)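 In female C3H HenMTV⁻ mice (6-8 weeks, 22-25 g; three per time point), compound was injected ip as 500 µL of 40 mM solution. Animals were killed 10 or 60 min later. Brain, heart, liver, kidney, spleen and blood were removed and each homogenized in ice-cold PBS. Nitroxide (oxidized form) was quantified by EPR signal intensity in the half of each homogenate not treated with ferricyanide.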

Mus musculus [2] = assay: Biodistribution of compound (oxidized form) in liver tissue, animals were sacrificed 10 minutes after dosing, in DMSO sol.; conditions: in vivo; summary of the method: as §1
Mus musculus [3] = assay: Biodistribution of compound (oxidized form) in spleen tissue, animals were sacrificed 10 minutes after dosing, in DMSO solution; conditions: in vivo; summary of the method: as §1
Mus musculus [4] = assay: Biodistribution in mice as total concentration of both oxidized and reduced forms in kidney and animals were sacrificed 10 minutes after ip dosing, in DMSO solution; conditions: in vivo
Summary of the method: (§2)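 Female C3H HenMTV⁻ mice (6-8 weeks old, 22-25 g; three per time point) were given an ip injection of 500 µL of 40 mM compound. They were euthanized at 10 or 60 min. Brain, heart, liver, kidney, spleen and blood were excised and each homogenized in ice-cold PBS. One half of each homogenate received K₃[Fe(CN)₆] (final 1 mM) to oxidize hydroxylamine to nitroxide. Total nitroxide plus hydroxylamine was read from EPR signal intensity.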

Mus musculus [5] = assay: Biodistribution of compound (oxidized form) in blood tissue, animals were sacrificed 10 minutes after dosing, in DMSO solution; conditions: in vivo; summary of the method: as §1
Mus musculus [6] = assay: Biodistribution in mice, total concentration of both oxidized and reduced forms in brain tissues, animals were sacrificed 60 minutes after dosing, in DMSO; conditions: in vivo, 1 h; summary of the method: as §2
Mus musculus [7] = assay: Biodistribution of compound (total concentration of both oxidized and reduced forms) in spleen tissues, animals were sacrificed 60 minutes after dosing, in DMSO; conditions: in vivo, 1 h
Summary of the method: (§3)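 Female C3H HenMTV⁻ mice (6-8 weeks old, 22-25 g; three per time point) got one i.p. injection of 500 µL of 40 mM compound. They were euthanized at 10 or 60 min. Organs and blood were excised and homogenized separately in ice-cold PBS. One half of each homogenate received K₃[Fe(CN)₆] (final 1 mM) to oxidize hydroxylamine. Total nitroxide plus hydroxylamine was quantified by EPR signal intensity.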

Mus musculus [8] = assay: Biodistribution of compound (oxidized form) in blood tissues, animals were sacrificed 60 minutes after dosing, in DMSO solution; conditions: in vivo, 1 h; summary of the method: as §1
Mus musculus [9] = assay: Biodistribution of compound (oxidized form) in liver tissues, animals were sacrificed 60 minutes after dosing, in DMSO solution; conditions: in vivo, 1 h; summary of the method: as §1
Mus musculus [10] = assay: Biodistribution of compound (oxidized form) in brain tissue, animals were sacrificed 60 minutes after dosing, in DMSO solution; conditions: in vivo, 1 h; summary of the method: as §1
Mus musculus [11] = assay: Biodistribution of compound (oxidized form) in brain tissue, animals were sacrificed 10 minutes after dosing, in DMSO sol.; conditions: in vivo; summary of the method: as §1
Mus musculus [12] = assay: Biodistribution of compound (oxidized form) in spleen tissues, animals were sacrificed 60 minutes after dosing, in DMSO solution; conditions: in vivo, 1 h; summary of the method: as §1
Mus musculus [13] = assay: Biodistribution of compound (oxidized form) in heart tissue, animals were sacrificed 10 minutes after dosing, in DMSO sol.; conditions: in vivo; summary of the method: as §1
Mus musculus [14] = assay: Biodistribution in mice as total concentration of both oxidized and reduced forms in liver and animals were sacrificed 10 minutes after ip administration in DMSO solution; conditions: in vivo; summary of the method: as §2
Mus musculus [15] = assay: Biodistribution of compound (total concentration of both oxidized and reduced forms) in heart tissues, animals were sacrificed 10 minutes after dosing, in DMSO; conditions: in vivo; summary of the method: as §3
Mus musculus [16] = assay: Biodistribution of compound (total concentration of both oxidized and reduced forms) in kidney tissues, animals were sacrificed 60 minutes after dosing, in DMSO; conditions: in vivo, 1 h; summary of the method: as §3
Mus musculus [17] = assay: Biodistribution of compound (total concentration of both oxidized and reduced forms) in liver tissues, animals were sacrificed 60 minutes after dosing, in DMSO; conditions: in vivo, 1 h; summary of the method: as §3
Mus musculus [18] = assay: Biodistribution of compound (total concentration of both oxidized and reduced forms) in blood tissues, animals were sacrificed 60 minutes after dosing, in DMSO; conditions: in vivo, 1 h; summary of the method: as §3
Mus musculus [19] = assay: Biodistribution of compound (oxidized form) in brain tissues, animals were sacrificed 10 minutes after dosing, in DMSO solution; conditions: in vivo; summary of the method: as §1
Mus musculus [20] = assay: Biodistribution of compound (oxidized form) in kidney tissue, animals were sacrificed 60 minutes after dosing, in DMSO solution; conditions: in vivo, 1 h; summary of the method: as §1
Mus musculus [21] = assay: Biodistribution of compound (oxidized form) in kidney tissue, animals were sacrificed 10 minutes after dosing, in DMSO solution; conditions: in vivo; summary of the method: as §1
Mus musculus [22] = assay: Biodistribution of compound (total concentration of both oxidized and reduced forms) in heart tissues, animals were sacrificed 60 minutes after dosing, in DMSO; conditions: in vivo, 1 h; summary of the method: as §3
Mus musculus [23] = assay: Biodistribution in mice as total concentration of both oxidized and reduced forms in spleen and animals were sacrificed 10 minutes after ip dosing, in DMSO solution; conditions: in vivo; summary of the method: as §2
Mus musculus [24] = assay: Biodistribution in mice as total concentration of both oxidized and reduced forms in blood and animals were sacrificed 10 minutes after ip dosing, in DMSO solution; conditions: in vivo; summary of the method: as §2
Mus musculus [25] = organism: Mus musculus; assay: Biodistribution of compound (total concentration of both oxidized and reduced forms) in heart tissues; conditions: in vivo; summary of the method: as §3
Mus musculus [26] = organism: Mus musculus; assay: Biodistribution of compound (oxidized form) in brain tissue of mice; conditions: in vivo; summary of the method: as §1
Mus musculus [27] = assay: Biodistribution of compound (oxidized form) in kidney tissue, animals were sacrificed 60 minutes after dosing, in DMSO; conditions: in vivo, 1 h; summary of the method: as §1
Mus musculus [28] = organism: Mus musculus; assay: Biodistribution of compound (oxidized form) in blood tissue; conditions: in vivo; summary of the method: as §1
Mus musculus [29] = assay: Biodistribution of compound (oxidized form) in liver tissues, animals were sacrificed 60 minutes after dosing, in DMSO; conditions: in vivo, 1 h; summary of the method: as §1
Mus musculus [30] = assay: Biodistribution of compound (oxidized form) in brain tissue, animals were sacrificed 60 minutes after dosing, in DMSO; conditions: in vivo, 1 h; summary of the method: as §1
Mus musculus [31] = organism: Mus musculus; assay: Biodistribution of compound (oxidized form) in liver tissue; conditions: in vivo; summary of the method: as §1
Mus musculus [32] = assay: Biodistribution of compound (total concentration of both oxidized and reduced forms) in spleen tissues, animals were sacrificed 60 minutes after dosing in DMSO; conditions: in vivo, 1 h; summary of the method: as §3
Mus musculus [33] = assay: Biodistribution of compound (oxidized form) in heart tissue, animals were sacrificed 60 minutes after dosing, in DMSO; conditions: in vivo, 1 h; summary of the method: as §1
Mus musculus [34] = organism: Mus musculus; assay: Biodistribution of compound (oxidized form) in spleen tissue; conditions: in vivo; summary of the method: as §1
Mus musculus [35] = organism: Mus musculus; assay: Biodistribution of compound (oxidized form) in heart tissue of mice; conditions: in vivo; summary of the method: as §1
Mus musculus [36] = assay: Biodistribution of compound (oxidized form) in spleen tissues, animals were sacrificed 60 minutes after dosing, in DMSO; conditions: in vivo, 1 h; summary of the method: as §1
Mus musculus [37] = organism: Mus musculus; assay: Biodistribution of compound (total concentration of both oxidized and reduced forms) in spleen; conditions: in vivo; summary of the method: as §3
Mus musculus [38] = organism: Mus musculus; assay: Biodistribution of compound (total concentration of both oxidized and reduced forms) in liver; conditions: in vivo; summary of the method: as §3
Mus musculus [39] = organism: Mus musculus; assay: Biodistribution of compound (total concentration of both oxidized and reduced forms) in brain tissues; conditions: in vivo; summary of the method: as §3
Mus musculus [40] = organism: Mus musculus; assay: Biodistribution of compound (total concentration of both oxidized and reduced forms) in blood; conditions: in vivo; summary of the method: as §3
Mus musculus [41] = organism: Mus musculus; assay: Biodistribution of compound (total concentration of both oxidized and reduced forms) in kidney; conditions: in vivo; summary of the method: as §3
Mus musculus [42] = assay: Biodistribution of compound (total concentration of both oxidized and reduced forms) in brain tissues, animals were sacrificed 60 minutes after dosing, in DMSO; conditions: in vivo, 1 h; summary of the method: as §3
Mus musculus [43] = assay: Biodistribution of compound (total concentration of both oxidized and reduced forms) in kidney tissues, animals were sacrificed 60 minutes after dosing in DMSO; conditions: in vivo, 1 h; summary of the method: as §3
Mus musculus [44] = organism: Mus musculus; assay: Biodistribution of compound (oxidized form) in kidney tissue; conditions: in vivo; summary of the method: as §1
Mus musculus [45] = assay: Biodistribution of compound (oxidized form) in blood tissues, animals were sacrificed 60 minutes after dosing, in DMSO; conditions: in vivo, 1 h; summary of the method: as §1

SMILES: COC(=O)C1CC(C)(C)N(OC(C)=O)C1(C)C (stereo not drawn)
- Biodistribution (Mus musculus [1]): 0 nM (g of tissue)-1
- Biodistribution (Mus musculus [2]): 0 nM (g of tissue)-1
- Biodistribution (Mus musculus [3]): 0 nM (g of tissue)-1
- Biodistribution (Mus musculus [4]): 400 nM (g of tissue)-1
- Biodistribution (Mus musculus [5]): 0 nM (g of tissue)-1
- Biodistribution (Mus musculus [6]): 25 nM (g of tissue)-1
- Biodistribution (Mus musculus [7]): 25 nM (g of tissue)-1
- Biodistribution (Mus musculus [8]): 0 nM (g of tissue)-1
- Biodistribution (Mus musculus [9]): 0 nM (g of tissue)-1
- Biodistribution (Mus musculus [10]): 5 nM (g of tissue)-1
- Biodistribution (Mus musculus [11]): 2 nM (g of tissue)-1
- Biodistribution (Mus musculus [12]): 0 nM (g of tissue)-1
- Biodistribution (Mus musculus [13]): 0 nM (g of tissue)-1
- Biodistribution (Mus musculus [14]): 50 nM (g of tissue)-1
- Biodistribution (Mus musculus [15]): 100 nM (g of tissue)-1
- Biodistribution (Mus musculus [16]): 25 nM (g of tissue)-1
- Biodistribution (Mus musculus [17]): 30 nM (g of tissue)-1
- Biodistribution (Mus musculus [18]): 25 nM (g of tissue)-1
- Biodistribution (Mus musculus [19]): 0 nM (g of tissue)-1
- Biodistribution (Mus musculus [20]): 0 nM (g of tissue)-1
- Biodistribution (Mus musculus [21]): 0 nM (g of tissue)-1
- Biodistribution (Mus musculus [22]): 25 nM (g of tissue)-1
- Biodistribution (Mus musculus [23]): 100 nM (g of tissue)-1
- Biodistribution (Mus musculus [24]): 100 nM (g of tissue)-1

SMILES: CC(=O)OCOC(=O)C1CC(C)(C)N(OC(C)=O)C1(C)C (stereo not drawn)
- Biodistribution (Mus musculus [25]): 250 nM (g of tissue)-1
- Biodistribution (Mus musculus [26]): 0 nM (g of tissue)-1
- Biodistribution (Mus musculus [27]): 40 nM (g of tissue)-1
- Biodistribution (Mus musculus [28]): 50 nM (g of tissue)-1
- Biodistribution (Mus musculus [29]): 20 nM (g of tissue)-1
- Biodistribution (Mus musculus [30]): 0 nM (g of tissue)-1
- Biodistribution (Mus musculus [31]): 100 nM (g of tissue)-1
- Biodistribution (Mus musculus [32]): 150 nM (g of tissue)-1
- Biodistribution (Mus musculus [33]): 5 nM (g of tissue)-1
- Biodistribution (Mus musculus [34]): 40 nM (g of tissue)-1
- Biodistribution (Mus musculus [35]): 10 nM (g of tissue)-1
- Biodistribution (Mus musculus [36]): 20 nM (g of tissue)-1
- Biodistribution (Mus musculus [37]): 750 nM (g of tissue)-1
- Biodistribution (Mus musculus [38]): 250 nM (g of tissue)-1
- Biodistribution (Mus musculus [17]): 250 nM (g of tissue)-1
- Biodistribution (Mus musculus [39]): 0 nM (g of tissue)-1
- Biodistribution (Mus musculus [40]): 750 nM (g of tissue)-1
- Biodistribution (Mus musculus [18]): 400 nM (g of tissue)-1
- Biodistribution (Mus musculus [41]): 2500 nM (g of tissue)-1
- Biodistribution (Mus musculus [42]): 0 nM (g of tissue)-1
- Biodistribution (Mus musculus [43]): 2500 nM (g of tissue)-1
- Biodistribution (Mus musculus [44]): 50 nM (g of tissue)-1
- Biodistribution (Mus musculus [45]): 20 nM (g of tissue)-1
- Biodistribution (Mus musculus [22]): 250 nM (g of tissue)-1
